Source: ChEMBL document CHEMBL4364337, “The discovery and optimization of a series of 2-aminobenzoxazole derivatives as ChemR23 inhibitors” (Bioorg Med Chem, 2019)
Calls of active or inactive are those of the source. The rule behind the calls is not given here.

Columns and labels:
Chemerin-like receptor 1 [1] = molecular target: T1, Chemerin-like receptor 1 (Homo sapiens, UniProt Q99788); test: Inhibition of chemR23 in human CAL1 cells assessed as reduction in chemerin-induced intracellular calcium ion concentration preincubated for 45 mins followed by chemerin addition; format: functional, cell-based
T1 sequence (Q99788 whole entry): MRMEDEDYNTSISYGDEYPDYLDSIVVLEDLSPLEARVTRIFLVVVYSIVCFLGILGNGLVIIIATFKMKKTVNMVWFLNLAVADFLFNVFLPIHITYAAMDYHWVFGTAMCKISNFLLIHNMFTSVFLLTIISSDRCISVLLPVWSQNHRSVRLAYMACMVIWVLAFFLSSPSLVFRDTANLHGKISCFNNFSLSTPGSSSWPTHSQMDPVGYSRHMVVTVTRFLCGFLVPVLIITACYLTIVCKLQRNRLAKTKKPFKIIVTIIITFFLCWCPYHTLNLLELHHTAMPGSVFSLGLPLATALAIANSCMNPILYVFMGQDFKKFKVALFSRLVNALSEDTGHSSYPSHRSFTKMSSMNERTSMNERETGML
Outline: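 CAL-1 cells, native human ChemR23, 1 × 10⁴/well in RPMI 1640 with 10 mM HEPES, Calcium-3 dye, amaranth 0.75 mg/mL final. Compounds at final 0–10 µM for 45 min at 37 °C, then human chemerin (final 50 ng/mL, 1% BSA buffer); intracellular Ca²⁺ read by kinetic fluorescence; mean of four measurements.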

[2] = molecular target: C-X-C chemokine receptor type 4 (Homo sapiens, UniProt P61073); test: Inhibition of CXCR4 expressed in human CAL1 cells assessed as reduction in SDF1alpha-induced intracellular calcium ion concentration preincubated for 45 mins followed by SDF1alpha addition; format: functional, cell-based
Outline: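 CAL-1 cells (1 × 10⁴/well) loaded with Calcium-3 in RPMI1640, 10 mM HEPES, amaranth 0.75 mg/mL final. Compounds at final 0–10 µM for 45 min at 37 °C, then human SDF-1α (final 5 × 10^-3 µM, in buffer with 1% BSA); intracellular Ca²⁺ read by kinetic fluorescence.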

Chemerin-like receptor 1 [3] = molecular target: T1, Chemerin-like receptor 1; test: Agonist activity at chemR23 expressed in human CAL1 cells assessed as increase in intracellular calcium ion concentration; format: functional, cell-based
[4] = molecular target: T2, Chemerin-like receptor 1 (Homo sapiens) (UniProt Q99788); test: Induction of chemR23 internalization in human CAL1 cells at 10 uM incubated for 30 mins at 37 degC by flow cytometric analysis; format: cell-based
T2 sequence (whole entry): T1 sequence (Q99788 whole entry)
Outline: (§1)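 CAL-1 cells in RPMI1640 with 10 mM HEPES, 4.5 × 10⁵ cells per tube, exposed to compounds at 37 °C or 4 °C for 30 min; chemerin 50 ng/mL as reference ligand. Washed with PBS containing 2% FBS, stained with anti-ChemR23 antibody; surface ChemR23 measured by flow cytometry, single determination (N = 1).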

[5] = molecular target: T2, Chemerin-like receptor 1 (Homo sapiens); test: Induction of chemR23 internalization in human CAL1 cells at 10 uM incubated for 30 mins at 4 degC by flow cytometric analysis; format: cell-based; outline: as §1
Chemerin-like receptor 1 [6] = molecular target: T3, Chemerin-like receptor 1 (Mus musculus, UniProt P97468); test: Inhibition of chemR23 expressed in mouse BA/F3 cells assessed as reduction in chemerin-induced intracellular calcium ion concentration preincubated for 45 mins followed by chemerin addition; format: functional, cell-based
T3 sequence (P97468 whole entry): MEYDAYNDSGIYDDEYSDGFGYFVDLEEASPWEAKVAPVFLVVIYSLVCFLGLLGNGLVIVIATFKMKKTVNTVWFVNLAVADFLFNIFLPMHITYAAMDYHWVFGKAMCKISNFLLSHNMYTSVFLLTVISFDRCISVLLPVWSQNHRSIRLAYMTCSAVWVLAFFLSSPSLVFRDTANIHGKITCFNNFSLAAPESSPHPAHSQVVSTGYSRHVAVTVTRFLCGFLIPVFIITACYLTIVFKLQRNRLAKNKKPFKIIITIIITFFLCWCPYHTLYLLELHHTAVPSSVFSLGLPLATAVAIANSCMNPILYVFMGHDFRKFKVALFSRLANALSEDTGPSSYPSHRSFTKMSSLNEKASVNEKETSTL
Outline: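 Ba/F3 cells stably expressing mouse ChemR23, 1 × 10⁴/well, loaded with Calcium-3 in RPMI1640, 10 mM HEPES, amaranth 0.75 mg/mL final. Compounds at final 0–10 µM for 45 min at 37 °C, then mouse chemerin (final 2 ng/mL, 1% BSA buffer); intracellular Ca²⁺ read by kinetic fluorescence.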

[7] = molecular target: T2, Chemerin-like receptor 1 (Homo sapiens); test: Induction of chemR23 internalization in human CAL1 cells at 3 uM incubated for 30 mins at 37 degC by flow cytometric analysis; format: cell-based; outline: as §1
[8] = molecular target: T2, Chemerin-like receptor 1 (Homo sapiens); test: Induction of chemR23 internalization in human CAL1 cells at 3 uM incubated for 30 mins at 4 degC by flow cytometric analysis; format: cell-based; outline: as §1

C-X-C chemokine receptor type 4, sequence (P61073 whole entry): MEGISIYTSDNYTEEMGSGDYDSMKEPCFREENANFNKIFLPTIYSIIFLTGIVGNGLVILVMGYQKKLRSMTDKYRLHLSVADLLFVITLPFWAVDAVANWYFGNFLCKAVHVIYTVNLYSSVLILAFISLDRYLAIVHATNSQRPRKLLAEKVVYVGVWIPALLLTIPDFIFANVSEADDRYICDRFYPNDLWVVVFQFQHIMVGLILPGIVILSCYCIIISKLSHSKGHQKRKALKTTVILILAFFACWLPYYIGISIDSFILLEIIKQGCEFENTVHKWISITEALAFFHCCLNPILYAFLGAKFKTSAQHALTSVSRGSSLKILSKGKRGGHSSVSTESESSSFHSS

Work on CCCCN(c1nc2ccccc2o1)C(c1ccc(-c2ccccc2-c2nnn[nH]2)cc1)C1CC1 (configuration not stated) yielded an IC50 (Chemerin-like receptor 1 [1]) of over 3 µM, an IC50 [2] of over 3 µM and an EC50 (Chemerin-like receptor 1 [3]) of over 3 µM.
CCCCN(Cc1ccc(-c2ccccc2-c2nnn[nH]2)cc1)c1nc2ccccc2o1 was tested, and the Activity [4] was “Active”, the IC50 (Chemerin-like receptor 1 [1]) was 3.3 µM and the IC50 [2] was 9.7 µM. The Activity [5] was “inactive” and the EC50 (Chemerin-like receptor 1 [3]) was 5.2 µM.
With c1cncc(CN(Cc2ccc(-c3ccccc3-c3nnn[nH]3)cc2)c2nc3ccccc3o2)c1 the IC50 (Chemerin-like receptor 1 [1]) was over 10 µM, the IC50 [2] was over 10 µM and the EC50 (Chemerin-like receptor 1 [3]) was over 10 µM.
In the case of CCCCN(c1nc2cc(NC(=O)N(C)C)ccc2o1)[C@H](C)c1ccc(-c2ccccc2-c2nnn[nH]2)cc1, the IC50 (Chemerin-like receptor 1 [6]) is reported as 0.51 µM, the IC50 (Chemerin-like receptor 1 [1]) is reported as 0.032 µM and the IC50 [2] is reported as over 10 µM.
CCCCN(c1nc2cc(NC(=O)NC)ccc2o1)[C@H](C)c1ccc(-c2ccccc2-c2nnn[nH]2)cc1 was tested, and the IC50 (Chemerin-like receptor 1 [6]) was 0.94 µM, the IC50 (Chemerin-like receptor 1 [1]) was 0.034 µM and the IC50 [2] was over 10 µM.
Work on COCCN(Cc1ccc(-c2ccccc2-c2nnn[nH]2)cc1)c1nc2ccccc2o1 yielded an IC50 (Chemerin-like receptor 1 [1]) of 3.4 µM, an IC50 [2] of over 10 µM and an EC50 (Chemerin-like receptor 1 [3]) of over 10 µM.
Compound CCCCCN(Cc1ccc(-c2ccccc2-c2nnn[nH]2)cc1)c1nc2ccccc2o1 has an IC50 (Chemerin-like receptor 1 [1]) of 3.3 µM, an IC50 [2] of 5.6 µM and an EC50 (Chemerin-like receptor 1 [3]) of 6.6 µM.
Work on c1ccc(-c2nnn[nH]2)c(-c2ccc(CN(CC3CCCC3)c3nc4ccccc4o3)cc2)c1 yielded an IC50 (Chemerin-like receptor 1 [1]) of 2.2 µM, an IC50 [2] of 3.5 µM and an EC50 (Chemerin-like receptor 1 [3]) of 8.3 µM.
CCCCN(Cc1ccc(-c2ccccc2-c2nnn[nH]2)cc1)c1nc2cc(Cl)c(C)cc2o1 showed an IC50 (Chemerin-like receptor 1 [1]) of 3.3 µM, an IC50 [2] of 5.5 µM and an EC50 (Chemerin-like receptor 1 [3]) of over 10 µM.
In the case of CCCCN(c1nc2ccccc2o1)[C@H](C)c1ccc(-c2ccccc2-c2nnn[nH]2)cc1, the IC50 (Chemerin-like receptor 1 [6]) is reported as 0.15 µM, the Activity [7] is reported as “Active” and the IC50 (Chemerin-like receptor 1 [1]) is reported as 0.11 µM. The IC50 [2] was 8.7 µM, the EC50 (Chemerin-like receptor 1 [3]) was 1.2 µM and the Activity [8] was “inactive”.
With CCCCN(c1nc2cc(N(C)C(N)=O)ccc2o1)[C@H](C)c1ccc(-c2ccccc2-c2nnn[nH]2)cc1 the IC50 (Chemerin-like receptor 1 [6]) was over 10 µM and the IC50 (Chemerin-like receptor 1 [1]) was over 30 µM.
In the case of c1ccc(-c2nnn[nH]2)c(-c2ccc(CN(Cc3ccncc3)c3nc4ccccc4o3)cc2)c1, the IC50 (Chemerin-like receptor 1 [1]) is reported as over 10 µM, the IC50 [2] is reported as over 10 µM and the EC50 (Chemerin-like receptor 1 [3]) is reported as over 10 µM.
Compound CCCCN(c1nc2cc(NC(C)=O)ccc2o1)[C@H](C)c1ccc(-c2ccccc2-c2nnn[nH]2)cc1 has an IC50 (Chemerin-like receptor 1 [6]) of 2.1 µM, an IC50 (Chemerin-like receptor 1 [1]) of 0.44 µM and an IC50 [2] of over 10 µM. It also gave an EC50 (Chemerin-like receptor 1 [3]) of 1.5 µM.
CCCCN(c1nc2ccccc2o1)[C@@H](C)c1ccc(-c2ccccc2-c2nnn[nH]2)cc1 was tested, and the Activity [7] was “Active”, the IC50 (Chemerin-like receptor 1 [1]) was 7.6 µM and the IC50 [2] was 9.9 µM. For the same compound, the EC50 (Chemerin-like receptor 1 [3]) was over 10 µM and the Activity [8] was “inactive”.
With CCCCN(Cc1ccc(-c2ccccc2-c2nnn[nH]2)cc1)c1nc2cc(Cl)cc(C)c2o1 the IC50 (Chemerin-like receptor 1 [1]) was 2.5 µM, the IC50 [2] was 3.9 µM and the EC50 (Chemerin-like receptor 1 [3]) was over 10 µM.
With CCCCN(Cc1ccc(-c2ccccc2-c2nnn[nH]2)cc1)c1nc2cc(C(=O)OC)ccc2o1 the IC50 (Chemerin-like receptor 1 [1]) was 4.3 µM, the IC50 [2] was over 10 µM and the EC50 (Chemerin-like receptor 1 [3]) was over 10 µM.
CCCCN(c1nc2ccccc2o1)C(C)c1ccc(-c2ccccc2-c2nnn[nH]2)cc1 (racemic) was tested, and the IC50 (Chemerin-like receptor 1 [1]) was 0.25 µM, the IC50 [2] was 8.8 µM and the EC50 (Chemerin-like receptor 1 [3]) was 2.7 µM.
CCCCN(Cc1ccc(-c2ccccc2-c2nnn[nH]2)cc1)c1nc2cc(Cl)cc(Cl)c2o1 gave an IC50 (Chemerin-like receptor 1 [1]) of 1.2 µM, an IC50 [2] of 2.9 µM and an EC50 (Chemerin-like receptor 1 [3]) of over 10 µM.
Compound CCCCN(c1nc2cc(C(=O)NC)ccc2o1)[C@H](C)c1ccc(-c2ccccc2-c2nnn[nH]2)cc1 has an IC50 (Chemerin-like receptor 1 [6]) of 0.15 µM, an IC50 (Chemerin-like receptor 1 [1]) of 0.038 µM and an IC50 [2] of over 10 µM. The EC50 (Chemerin-like receptor 1 [3]) was 0.28 µM.
CCCCN(c1nc2cc(CNC(=O)NC)ccc2o1)[C@H](C)c1ccc(-c2ccccc2-c2nnn[nH]2)cc1 gave an IC50 (Chemerin-like receptor 1 [6]) of 13 µM, an IC50 (Chemerin-like receptor 1 [1]) of 0.048 µM and an IC50 [2] of over 10 µM. The EC50 (Chemerin-like receptor 1 [3]) was 1.3 µM.
With CCCCN(Cc1ccc(-c2ccccc2-c2nnn[nH]2)cc1)c1nc2cc(C)ccc2o1 the IC50 (Chemerin-like receptor 1 [1]) was 2.5 µM, the IC50 [2] was 8.6 µM and the EC50 (Chemerin-like receptor 1 [3]) was 3.9 µM.
Compound CCCCN(c1nc2cc(CC(=O)NC)ccc2o1)[C@H](C)c1ccc(-c2ccccc2-c2nnn[nH]2)cc1 has an IC50 (Chemerin-like receptor 1 [6]) of over 10 µM, an IC50 (Chemerin-like receptor 1 [1]) of 0.12 µM and an IC50 [2] of over 10 µM. The EC50 (Chemerin-like receptor 1 [3]) was 2.3 µM.
Work on CCCCN(Cc1ccc(-c2ccccc2-c2nnn[nH]2)cc1)c1nc2cc(CC(=O)NC)ccc2o1 yielded an IC50 (Chemerin-like receptor 1 [1]) of 1 µM, an IC50 [2] of over 10 µM and an EC50 (Chemerin-like receptor 1 [3]) of 3.9 µM.
c1ccc(CN(Cc2ccc(-c3ccccc3-c3nnn[nH]3)cc2)c2nc3ccccc3o2)cc1 gave an IC50 (Chemerin-like receptor 1 [1]) of over 10 µM, an IC50 [2] of 9.6 µM and an EC50 (Chemerin-like receptor 1 [3]) of over 10 µM.
CCCCN(c1nc2ccccc2o1)C(CC)c1ccc(-c2ccccc2-c2nnn[nH]2)cc1 (configuration not stated) gave an IC50 (Chemerin-like receptor 1 [1]) of 0.94 µM, an IC50 [2] of 8.8 µM and an EC50 (Chemerin-like receptor 1 [3]) of 4.5 µM.
With CCCCN(c1nc2cc(NC(N)=O)ccc2o1)[C@H](C)c1ccc(-c2ccccc2-c2nnn[nH]2)cc1 the IC50 (Chemerin-like receptor 1 [6]) was 0.43 µM, the IC50 (Chemerin-like receptor 1 [1]) was 0.037 µM and the IC50 [2] was over 10 µM.
With c1ccc(CN(Cc2ccc(-c3ccccc3-c3nnn[nH]3)cc2)c2nc3ccccc3o2)nc1 the IC50 (Chemerin-like receptor 1 [1]) was 2.8 µM, the IC50 [2] was over 10 µM and the EC50 (Chemerin-like receptor 1 [3]) was over 10 µM.
CCCCN(c1nc2ccccc2o1)C(C)(C)c1ccc(-c2ccccc2-c2nnn[nH]2)cc1 showed an IC50 (Chemerin-like receptor 1 [1]) of 8.4 µM, an IC50 [2] of over 10 µM and an EC50 (Chemerin-like receptor 1 [3]) of over 10 µM.
Work on CCCCN(Cc1ccc(-c2ccccc2-c2nnn[nH]2)cc1)c1nc2cc(CC(=O)OC)ccc2o1 yielded an IC50 (Chemerin-like receptor 1 [1]) of 2.4 µM, an IC50 [2] of over 10 µM and an EC50 (Chemerin-like receptor 1 [3]) of over 10 µM.
